Assay results as given in ChEMBL document CHEMBL4732112, “Synthesis and in vitro evaluation of novel spiroketopyrazoles as acetyl-CoA carboxylase inhibitors and potential antitumor agents” (Eur J Med Chem, 2021).

Columns and labels:
A549 = assay: Antiproliferative activity against human A549 cells assessed as cell growth inhibition after 72 hrs by MTT assay; type: functional, cell-based; conditions: A549, 72 h
Summary of the method: (§1)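 HepG2, A549 or MDA-MB-231 cells grown in DMEM with 10% FBS and penicillin/streptomycin at 37 °C, 5% CO2. Seeded at 3×10^3 per well, left 24 h, then exposed to a range of concentrations for 72 h. MTT added for 4 h, formazan dissolved in DMSO, absorbance read at 550 nm. Mean ± SD, n=3.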

HepG2 = assay: Antiproliferative activity against human HepG2 cells assessed as cell growth inhibition after 72 hrs by MTT assay; type: functional, cell-based; conditions: HepG2, 72 h; summary of the method: as §1
Acetyl-CoA carboxylase 1 [1] = molecular target: T1, Acetyl-CoA carboxylase 1 (Homo sapiens, UniProt Q13085); assay: Inhibition of recombinant human C-terminal His-tagged ACC1 (1 to 2383 residues) expressed in baculovirus infected Sf9 insect cells at 5 uM preincubated for 15 mins followed by substrate addition and measured after 60 mins by ADP-glo luminescence assay relative to control
Acetyl-CoA carboxylase 1 [2] = molecular target: T1, Acetyl-CoA carboxylase 1; assay: Inhibition of recombinant human C-terminal His-tagged ACC1 (1 to 2383 residues) expressed in baculovirus infected Sf9 insect cells at 0.1 uM preincubated for 15 mins followed by substrate addition and measured after 60 mins by ADP-glo luminescence assay relative to control
[3] = Cytotoxicity against HUVEC assessed as cell viability at 100 uM after 72 hrs by MTT assay relative to control; type: cell-based; conditions: human, HUVEC cells, read-out: Activity
Summary of the method: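 HUVEC kept in RPMI 1640 with 10% FBS at 37 °C, 5% CO2. Seeded at 3×10^3 per well and treated at 100 µM for 72 h after 24 h attachment. Viability by MTT with absorbance at 550 nm, as percent of control. Mean ± SD, n=3.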

MDA-MB-231 = assay: Antiproliferative activity against human MDA-MB-231 cells assessed as cell growth inhibition after 72 hrs by MTT assay; type: functional, cell-based; conditions: MDA-MB-231, 72 h; summary of the method: as §1
Acetyl-CoA carboxylase 1 [4] = molecular target: T1, Acetyl-CoA carboxylase 1; assay: Inhibition of recombinant human C-terminal His-tagged ACC1 (1 to 2383 residues) expressed in baculovirus infected Sf9 insect cells preincubated for 15 mins followed by substrate addition and measured after 60 mins by ADP-glo luminescence assay
Summary of the method: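 Recombinant ACC1 in assay buffer preincubated with inhibitor in DMSO for 15 min at room temperature. Reaction started with substrate mixture and run 60 min at room temperature. Stopped with ADP-Glo reagent for 40 min, then detection reagent for 40 min to convert ADP to ATP, read by luminescence. Mean of two independent experiments.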

Structure (SMILES)	IC50 (A549) [nM]	IC50 (HepG2) [nM]	inhibition (Acetyl-CoA carboxylase 1 [1]) [%]	inhibition (Acetyl-CoA carboxylase 1 [2]) [%]	viability at 72 h, 100 µM [3] [%]	IC50 (MDA-MB-231) [nM]	IC50 (Acetyl-CoA carboxylase 1 [4]) [nM]
Cc1cc(C(=O)N2CCC3(CC2)CC(=O)c2nn(C(C)(C)C)cc2O3)c2ccccc2n1	> 10000	9480	93.6	55	101	4860	> 20
CC(C)(C)n1cc2c(n1)C(=O)CC1(CCN(C(=O)c3cc(Cl)nc4ccccc34)CC1)O2	7170	4720	96.7	59.1	99.3	9220	> 20
CC(C)(C)n1cc2c(n1)C(=O)CC1(CCN(C(=O)c3cc(N4CCNCC4)nc4ccccc34)CC1)O2	> 10000	8570	97.6	59.6	102	4200	> 20
COc1ccccc1[C@H](Cn1c(=O)n(C(C)(C)C(=O)O)c(=O)c2c(C)c(-c3ncco3)sc21)OC1CCOCC1 [FIRSOCOSTAT]	–	–	–	–	–	–	4.34
CN1CCN(c2cc(C(=O)N3CCC4(CC3)CC(=O)c3nn(C(C)(C)C)cc3O4)c3ccccc3n2)CC1	> 10000	9550	97.4	52.8	93.5	8130	> 20
CC(C)(C)n1cc2c(n1)C(=O)CC1(CCN(C(=O)c3ccc4[nH]ncc4c3)CC1)O2	3520	1880	101	82.5	101	5930	–
CC(C)(C)n1cc2c(n1)C(=O)CC1(CCN(C(=O)c3cc(-c4ccc(N)cc4)nc4ccccc34)CC1)O2	970	630	101	94.1	84.8	4960	1.29
CC(C)(C)n1cc2c(n1)C(=O)CC1(CCN(C(=O)c3cc(N4CCOCC4)nc4ccccc34)CC1)O2	> 10000	4570	97.7	56.9	34.4	3180	> 20
Cc1ccc(-c2cc(C(=O)N3CCC4(CC3)CC(=O)c3nn(C(C)(C)C)cc3O4)c3ccccc3n2)cc1	5300	1440	101	93.8	49.6	> 10000	2.22
CC(C)(C)n1cc2c(n1)C(=O)CC1(CCN(C(=O)c3cc(-c4ccc(Br)cc4)nc4ccccc34)CC1)O2	9300	820	102	93.2	84.1	> 10000	5.67
CC(C)(C)n1cc2c(n1)C(=O)CC1(CCN(C(=O)c3cc(-c4ccccc4)nc4ccccc34)CC1)O2	1940	2110	101	90.5	97.3	> 10000	6
CC(C)(C)n1cc2c(n1)C(=O)CC1(CCN(C(=O)c3cc(-c4ccccc4Cl)nc4ccccc34)CC1)O2	2180	> 10000	94.4	43.6	103	> 10000	> 100
CCOc1cc(C(=O)N2CCC3(CC2)CC(=O)c2nn(C(C)(C)C)cc2O3)c2ccccc2n1	> 10000	> 10000	93.9	38.4	96.1	> 10000	> 100
CC(C)(C)n1cc2c(n1)C(=O)CC1(CCN(C(=O)c3cc(-c4ccccn4)nc4ccccc34)CC1)O2	7720	1500	103	84	104	8100	13.8
COc1ccc(-c2cc(C(=O)N3CCC4(CC3)CC(=O)c3nn(C(C)(C)C)cc3O4)c3ccccc3n2)cc1	3740	2780	101	94.8	102	> 10000	3.18
COc1ccc(-c2cc(C(=O)N3CCC4(CC3)CC(=O)c3nn(C(C)(C)C)cc3O4)c3ccccc3n2)cc1OC	2030	1560	102	95.6	93.7	7130	3.57
CC(C)Oc1cc(C(=O)N2CCC3(CC2)CC(=O)c2nn(C(C)(C)C)cc2O3)c2ccccc2n1	> 10000	3150	99.4	68	102	> 10000	> 20
CC(C)(C)n1cc2c(n1)C(=O)CC1(CCN(C(=O)c3cc(-c4ccc(Cl)cc4)nc4ccccc34)CC1)O2	2330	630	104	93.2	87.3	> 10000	6.09
Cc1ccccc1-c1cc(C(=O)N2CCC3(CC2)CC(=O)c2nn(C(C)(C)C)cc2O3)c2ccccc2n1	1880	> 10000	95.5	41.8	38.6	> 10000	> 100
COc1cc(C(=O)N2CCC3(CC2)CC(=O)c2nn(C(C)(C)C)cc2O3)c2ccccc2n1	> 10000	> 10000	93.8	36.7	98.6	> 10000	> 100
CN(C)c1ccc(-c2cc(C(=O)N3CCC4(CC3)CC(=O)c3nn(C(C)(C)C)cc3O4)c3ccccc3n2)cc1	1150	1730	99.6	96.4	91.3	> 10000	2.72
COc1cccc2c1C(=O)c1c(O)c3c(c(O)c1C2=O)C[C@@](O)(C(=O)CO)C[C@@H]3O[C@H]1C[C@H](N)[C@H](O)[C@H](C)O1 [DOXORUBICIN]	590	690	–	–	14.4	–	–
CC(C)(C)n1cc2c(n1)C(=O)CC1(CCN(C(=O)c3cc(-c4ccc(F)cc4)nc4ccccc34)CC1)O2	5770	2930	100	87.3	98.7	> 10000	9.4
